Laboratory results taken from ChEMBL document CHEMBL3526009, “Breast cancer resistance protein (ABCG2) determines distribution of genistein phase II metabolites: reevaluation of the roles of ABCG2 in the disposition of genistein” (Drug Metab Dispos, 2012).

Key:
[1] = AUC ( 0 to t) in wild-type FVB mouse at 2 mg/kg, po; type: ADME, organism-based, Plasma; set-up: dose 2 mg/kg, route oral
Outline: (§1)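 Male wild-type FVB or Bcrp1(−/−) mice (6–10 weeks) on nonsoy chow ≥1 week, fasted 12 h with water, refed at 4 h. Oral gavage of 2 or 20 mg/kg as 4 mg/ml suspension in oral suspending vehicle; n = 5. Tail-snip blood at 10 time points under isoflurane, whole blood by UPLC-MS/MS (MRM); noncompartmental analysis.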

[2] = Cmax in BCRP-/- mouse at 20 mg/kg, po; type: ADME, organism-based; set-up: dose 20 mg/kg, route oral; settings: in vivo; outline: as §1
Mus musculus [3] = species: Mus musculus; test: Drug uptake in BCRP-/- mouse colon at 10 uM by UPLC-MS/MS analysis; type: ADME, organism-based; settings: in vivo
Outline: (§2)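 In situ perfusion in FVB or Bcrp1(−/−) mice (n = 4): small intestine and colon (8–12 cm each) perfused together with 10 μM genistein in HBSS pH 7.4, 0.191 ml/min, 37°C. After 30-min washout, perfusate sampled at 60, 90, 120, 150 min; runs discarded if water flux >10% per 10 cm. Percent absorbed by UPLC-MS/MS.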

[4] = AUC (0 to 3 hrs) in wild-type FVB mouse at 50 mg/kg, po; type: ADME, organism-based; set-up: time < 3 hr, dose 50 mg/kg, route oral; settings: plasma
[5] = Cmax in BCRP-/- mouse at 20 mg/kg, ip; type: ADME, organism-based; set-up: dose 20 mg/kg, route intraperitoneal; settings: in vivo
Outline: (§3)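 Male FVB or Bcrp1(−/−) mice (6–10 weeks), nonsoy chow ≥1 week, fasted 12 h. Single i.p. 20 mg/kg from 2 mg/ml solution in 100 mM sodium bicarbonate–PEG 300 (7:3), pH 10; n = 5. Serial tail blood at 10 time points under isoflurane; whole-blood genistein and conjugates by UPLC-MS/MS; noncompartmental analysis.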

[6] = AUC ( 0 to t) in wild-type FVB mouse at 20 mg/kg, po; type: ADME, organism-based; set-up: dose 20 mg/kg, route oral; settings: plasma; outline: as §1
[7] = Cmax in BCRP-/- mouse at 8 mg/kg, po; type: ADME, organism-based; set-up: dose 8 mg/kg, route oral; settings: in vivo
[8] = Drug metabolism in wild-type FVB mouse hepatic S9 fraction assessed as compound glucuronidation rate at 10 uM by UPLC-MS/MS analysis; type: ADME, Liver; settings: s9, 10 µM
Outline: (§4)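 S9 from liver, small intestine or colon of FVB or Bcrp1(−/−) mice, 1 mg/ml protein, with 10 μM genistein in 50 mM potassium phosphate pH 7.4, 0.88 mM MgCl2, 4.4 mM saccharolactone, 0.022 mg/ml alamethicin. Glucuronidation started with 3.5 mM UDPGA; sulfation used 0.1 mM PAPS instead. 37°C, 60 min; n = 4.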

Colon = test: Drug uptake in wild-type FVB mouse colon at 10 uM by UPLC-MS/MS analysis; type: ADME, tissue-based; settings: in vivo; outline: as §2
Mus musculus [9] = test: Elimination rate constant in BCRP-/- mouse at 20 mg/kg, ip; type: ADME, organism-based; set-up: dose 20 mg/kg, route intraperitoneal; settings: in vivo; outline: as §3
[10] = Cmax in BCRP-/- mouse at 50 mg/kg, po; type: ADME, organism-based; set-up: dose 50 mg/kg, route oral; settings: in vivo
[11] = Drug metabolism in BCRP-/- mouse hepatic S9 fraction assessed as compound glucuronidation rate at 10 uM by UPLC-MS/MS analysis; type: ADME, Liver; settings: s9, 10 µM; outline: as §4
[12] = AUC ( 0 to t) in BCRP-/- mouse at 20 mg/kg, ip; type: ADME, organism-based; set-up: dose 20 mg/kg, route intraperitoneal; settings: plasma
[13] = Drug metabolism in wild-type FVB mouse colon S9 fraction assessed as compound glucuronidation rate at 10 uM by UPLC-MS/MS analysis; type: ADME, tissue-based; settings: s9, 10 µM; outline: as §4
[14] = Elimination rate constant in BCRP-/- mouse at 2 mg/kg, po; type: ADME, organism-based; set-up: dose 2 mg/kg, route oral; settings: in vivo; outline: as §1
[15] = Cmax in wild-type FVB mouse at 20 mg/kg, ip; type: ADME, organism-based; set-up: dose 20 mg/kg, route intraperitoneal; settings: in vivo; outline: as §3
[16] = Half life in wild-type FVB mouse at 20 mg/kg, ip; type: ADME, organism-based; set-up: dose 20 mg/kg, route intraperitoneal; settings: in vivo; outline: as §3
[17] = Drug metabolism in wild-type FVB mouse small intestine S9 fraction assessed as compound glucuronidation rate at 10 uM by UPLC-MS/MS analysis; type: ADME, tissue-based; settings: s9, 10 µM; outline: as §4
[18] = AUC ( 0 to t) in wild-type FVB mouse at 20 mg/kg, ip; type: ADME, organism-based; set-up: dose 20 mg/kg, route intraperitoneal; settings: plasma; outline: as §3
[19] = Biliary excretion in BCRP-/- mouse measured after 2.5 hrs post intestinal perfusion by UPLC-MS/MS analysis; type: ADME; settings: bile, read-out: Drug excretion
Outline: (§5)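 Gallbladder bile taken after 2.5 h of simultaneous small intestine/colon perfusion with 10 μM genistein (HBSS pH 7.4, 0.191 ml/min) in FVB or Bcrp1(−/−) mice (n = 4). Bile diluted 20-fold in HBSS, daidzein internal standard in acetonitrile added, dried and reconstituted. Genistein and conjugates quantified by UPLC-MS/MS.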

[20] = Drug metabolism in BCRP-/- mouse colon S9 fraction assessed as compound glucuronidation rate at 10 uM by UPLC-MS/MS analysis; type: ADME, tissue-based; settings: s9, 10 µM; outline: as §4
[21] = Drug metabolism in BCRP-/- mouse small intestine S9 fraction assessed as compound sulfation rate at 10 uM by UPLC-MS/MS analysis; type: ADME, tissue-based; settings: s9, 10 µM; outline: as §4
[22] = Biliary excretion in wild-type FVB mouse measured after 2.5 hrs post intestinal perfusion by UPLC-MS/MS analysis; type: ADME; settings: bile, read-out: Drug excretion; outline: as §5
[23] = AUC ( 0 to t) in BCRP-/- mouse at 2 mg/kg, po; type: ADME, organism-based; set-up: dose 2 mg/kg, route oral; settings: plasma; outline: as §1
[24] = Drug recovery in human Caco2 cells at 2 to 10 uM after 4 hrs by UPLC-MS/MS analysis; type: ADME, cell-based; settings: Caco-2, read-out: Drug recovery
Outline: (§6)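 Caco-2 TC7 monolayers on 3 μm polycarbonate inserts, used 19–22 days post-seeding (TEER ≥460 Ω/cm2). Genistein 2 or 10 μM in HBSS pH 7.4 applied apically, ±5 μM Ko143 apically; sampling both sides at 0–4 h hourly with replacement, triplicate. Genistein and four conjugates plus intracellular amounts at 4 h by UPLC-MS/MS; mass balance versus dose added.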

[25] = Cmax in BCRP-/- mouse at 2 mg/kg, po; type: ADME, organism-based; set-up: dose 2 mg/kg, route oral; settings: in vivo; outline: as §1
[26] = Drug transport in human Caco2 cells assessed as basolateral excretion of compound at 2 uM after 4 hrs by UPLC-MS/MS analysis in presence of BCRP inhibitor Ko143; type: ADME, cell-based; settings: caco-2, 4 h; outline: as §6
[27] = Elimination rate constant in wild-type FVB mouse at 20 mg/kg, ip; type: ADME, organism-based; set-up: dose 20 mg/kg, route intraperitoneal; settings: in vivo; outline: as §3
BCRP = test: Drug recovery in human Caco2 cells at 2 to 10 uM after 4 hrs by UPLC-MS/MS analysis in presence of BCRP inhibitor Ko143; type: ADME, cell-based; settings: Caco-2, with Ko143 (BCRP inhibitor, concentration not stated), read-out: Drug recovery; outline: as §6
[28] = Cmax in wild-type FVB mouse at 20 mg/kg, po; type: ADME, organism-based; set-up: dose 20 mg/kg, route oral; settings: in vivo; outline: as §1
[29] = Drug metabolism in BCRP-/- mouse small intestine S9 fraction assessed as compound glucuronidation rate at 10 uM by UPLC-MS/MS analysis; type: ADME, tissue-based; settings: s9, 10 µM; outline: as §4
Intestine = test: Drug uptake in wild-type FVB mouse small intestine at 10 uM by UPLC-MS/MS analysis; type: ADME, tissue-based; settings: in vivo; outline: as §2
[30] = AUC (0 to 3 hrs) in BCRP-/- mouse at 50 mg/kg, po; type: ADME, organism-based; set-up: time < 3 hr, dose 50 mg/kg, route oral; settings: plasma
[31] = Drug metabolism in wild-type FVB mouse small intestine S9 fraction assessed as compound sulfation rate at 10 uM by UPLC-MS/MS analysis; type: ADME, tissue-based; settings: s9, 10 µM; outline: as §4
[32] = Drug metabolism in BCRP-/- mouse hepatic S9 fraction assessed as compound sulfation rate at 10 uM by UPLC-MS/MS analysis; type: ADME, Liver; settings: s9, 10 µM; outline: as §4
[33] = AUC ( 0 to t) in BCRP-/- mouse at 20 mg/kg, po; type: ADME, organism-based; set-up: dose 20 mg/kg, route oral; settings: plasma; outline: as §1
[34] = Drug metabolism in BCRP-/- mouse colon S9 fraction assessed as compound sulfation rate at 10 uM by UPLC-MS/MS analysis; type: ADME, tissue-based; settings: s9, 10 µM; outline: as §4
Mus musculus [35] = test: Half life in BCRP-/- mouse at 20 mg/kg, ip; type: ADME, organism-based; set-up: dose 20 mg/kg, route intraperitoneal; settings: in vivo; outline: as §3
Blood = test: Drug metabolism in Wistar rat blood at 3.8 uM after 4 hrs by UPLC-MS/MS analysis; type: ADME, tissue-based
Outline: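 Glucuronide mix (G-7-G plus G-4′-G, 3 μM) with 3.8 μM genistein incubated in fresh Wistar rat blood, 37°C shaking bath up to 4 h; sulfate runs used 0.8 μM sulfates plus 2.2 μM aglycone. Samples at 0, 60, 120, 240 min quenched with acetonitrile/daidzein, analysed by UPLC-MS/MS; 50 mM phosphate buffer pH 7.4 as negative control; n = 3.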

[36] = Cmax in wild-type FVB mouse at 2 mg/kg, po; type: ADME, organism-based; set-up: dose 2 mg/kg, route oral; settings: in vivo; outline: as §1
[37] = Drug metabolism in wild-type FVB mouse colon S9 fraction assessed as compound sulfation rate at 10 uM by UPLC-MS/MS analysis; type: ADME, tissue-based; settings: s9, 10 µM; outline: as §4
[38] = Half life in BCRP-/- mouse at 2 mg/kg, po; type: ADME, organism-based; set-up: dose 2 mg/kg, route oral; settings: in vivo; outline: as §1
[39] = Drug metabolism in wild-type FVB mouse hepatic S9 fraction assessed as compound sulfation rate at 10 uM by UPLC-MS/MS analysis; type: ADME, Liver; settings: s9, 10 µM; outline: as §4
Mus musculus [40] = species: Mus musculus; test: Drug uptake in BCRP-/- mouse small intestine at 10 uM by UPLC-MS/MS analysis; type: ADME, organism-based; settings: in vivo; outline: as §2

- AUC(0-t) [1]: 0.36 µM·h
- Cmax [2]: 3350 nM
- Drug uptake (Mus musculus [3]): 52%
- AUC(0-t) at 3 h [4]: 0.9 µM·h
- Cmax [5]: 4420 nM
- AUC(0-t) [6]: 6.05 µM·h
- Cmax [7]: 1100 nM
- Drug metabolism [8]: 1299 pmol/min/mg
- Drug uptake (Colon): 46%
- Kel (Mus musculus [9]): 0.52 h⁻¹
- Cmax [10]: 200 nM
- Drug metabolism [11]: 2737 pmol/min/mg
- AUC(0-t) [12]: 11.5 µM·h
- Drug metabolism [13]: 78 pmol/min/mg
- k el [14]: 7.5e-05 s⁻¹
- Cmax [15]: 2680 nM
- half-life [16]: 4.8 h
- Drug metabolism [17]: metabolite_not_detected
- AUC(0-t) [18]: 10 µM·h
- concentration at 2.5 h [19]: 9100 nM
- Drug metabolism [20]: 117 pmol/min/mg
- Drug metabolism [21]: metabolite_not_detected
- concentration at 2.5 h [22]: 9900 nM
- AUC(0-t) [23]: 0.71 µM·h
- recovery at 4 h, up to 10 µM [24]: 92.3%
- Cmax [25]: 230 nM
- Drug transport [26]: Not Active
- k el [27]: 6.39e-05 s⁻¹
- recovery at 4 h, up to 10 µM (BCRP): 87.8%
- Cmax [28]: 650 nM
- Drug metabolism [29]: metabolite_not_detected
- Drug uptake (Intestine): 87%
- AUC(0-t) at 3 h [30]: 5 µM·h
- Drug metabolism [31]: metabolite_not_detected
- Drug metabolism [32]: 7.9 pmol/min/mg
- AUC(0-t) [33]: 16.4 µM·h
- Drug metabolism [34]: 15.2 pmol/min/mg
- t1/2 (Mus musculus [35]): 2.8 h
- Stability (Blood): Stable
- Cmax [36]: 100 nM
- Drug metabolism [37]: 26.5 pmol/min/mg
- half-life [38]: 3.8 h
- Drug metabolism [39]: 13.3 pmol/min/mg
- Drug uptake (Mus musculus [40]): 74%
SMILES: O=c1c(-c2ccc(O)cc2)coc2cc(O)cc(O)c12 [GENISTEIN]
